The EternaBench riboswitch data

System: MS2 coat protein
Test: apparent Kd, MS2 coat protein; higher = weaker binding; RNA-MaP array; FMN 200 µM where present
Method in brief: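 Each design was made on Illumina sequencing-chip clusters by stalled E. coli RNA polymerase and titrated with SNAP-549-labelled MS2 coat protein from 0.7 or 1.5 nM, doubling to 3 µM, in the absence and then the presence of constant ligand. The buffer was 100 mM Tris-HCl pH 7.5, 80 mM KCl, 4 mM MgCl2, BSA, DTT, yeast tRNA and Tween-20. The apparent Kd is the median of filtered per-cluster fits of binding curves, with green signal normalised to red-channel RNA signal and control-cluster median Fmax.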

[1] = designed as: OFF switch for flavin mononucleotide, no ligand
[2] = ligand present: flavin mononucleotide, designed as: OFF switch for flavin mononucleotide
[3] = designed as: ON switch for flavin mononucleotide, no ligand
[4] = ligand present: flavin mononucleotide, designed as: ON switch for flavin mononucleotide

Row | Sequence | apparent Kd [1] [nM] | apparent Kd [2] [nM] | apparent Kd [3] [nM] | apparent Kd [4] [nM]
1 | CUUUUGUGAGGAUAUUCGUAGUAGGGUCAUGGCAUUAUUAUGGAGAAGGCACAUGAGGAUCACCCAUGUACCUU | 19.7 | 27.5 | – | –
2 | GCCAGGCAUGUAGGAUAUCCAUUGCGUCGCGUUGGAGAAGGGCAGCACACAUGAGGAUCACCCAUGUGGUCUCCCAUGUAGUGU | 163 | 206 | – | –
3 | CUGACGCAAGCAGGAUAUCUACUGGCGAUGGUACAUGAGGAUCACCCAUGUAGAGAAGGGCUAAGUGGAAGGAUAAAAUAAAAG | 110 | 120 | – | –
4 | AAGGUGAGUCAAGGAUAUCCGGGCUGAAUGCCAGGAGAAGGUGACAUGAGGAUCACCCAUGUCUCUCCGAGCAUGGUAUUCUCA | 148 | 138 | – | –
5 | UUAUUUAUACAAGGAUAUCAAUUAUAUACACAUCCUACAUGAGGAUCACCCAUGUUUUAUUUUUUUGAGAAGGUGUAUUGUGGG | – | – | 92.3 | 109
6 | GUAGCAUAGUCAGGAUAUUCAUAUAAUAAAUAAACAUGAGGAUCACCCAUGUGGCGAAAGCCUUGGGAGAAGGGACAAUGCUAC | – | – | 1210 | 90.2
7 | GUAGCAUAGGGAGGAUAUUCAUAUAAUAAAUAAACAUGAGGAUCACCCAUGUGGCGAAAGCCUUGGGAGAAGGCCCAAUGCUAC | – | – | 866 | 36.2
8 | CUUCGACAUGAGGAUCACCCAUGUCAGGAUAUUGUGUAUCGGGUUUUUUACGGAAAGGCGAGAAGGGAUGUGUG | 27.6 | 22.3 | – | –
9 | CUCGUGUAAGGAUAUACGAGUCACGGAAAUAAACCGUGAAGGUAGAAGGUACAUGAGGAUCACCCAUGUAAAAC | 40 | 347 | – | –
10 | AGAAACUACGAGAAGGACAAAAAAGGUGCCGCAAACAUGAGGAUCACCCAUGUAGGAUAUCGUAGUUUCAGGAUCGUGAGAUCA | 16.5 | 98.3 | – | –
11 | UUGGACGUCGUAGGAUCUGUAGGAUAUUCCUACAUGAGGAUCACCCAUGUUGACAUGGAAGAAGGACAGAAGGACGAUGUCCAU | – | – | 6.35 | 3.7
12 | GCUAAGAAAGGAUAUACACCGGUGAGCCGCUGAUUUCAGCAACAUGAGGAUCACCCAUGUAGAAGGUUUAUGGG | 367 | 110 | – | –
13 | GGGUGUGAAGGAUAUACAUGAGGAUCACCCAUGUGAGAGGAGGAGGUUGAGGAGGUUGGUAGAAGGUCAGGAGG | 169 | 142 | – | –
14 | UCAUGUUAGCAGGAUAUGCUAUUUAUUUUUUAUGCAGAAGGGCUUACAUGAGGAUCACCCAUGUAUUAAGUUUU | 154 | 19.1 | – | –
15 | UAGGGCUUGGGCAGAAGGGUUACAUGAGGAUCACCCAUGUACAGAAGGAGAGCCUUGGGAAAGCUCUAGGAUAUGUCUAUGGGU | 9.93 | 6.66 | – | –
16 | CCCUAAUAUCGAGGAUAUGUCUAGACACAUGAGGAUCACCCAUGUAUGUGUAUAGAAGGCGAUAUUAACAGCAUGUUACAUCCC | – | – | 46.2 | 21.7
17 | UCGACCAGCGCCGCUCGAACAUGAGGAUCACCCAUGUACUCCAGAAGGCCGCCCAAGUACGGAGUGGAGGAUAUGGAGGUUCUC | – | – | 39.5 | 25.4
18 | AUUUUGUCAGGAUAUGAUUAGUAGGACGAGAGUGCUACUACUUAGAAGGGACAUGAGGAUCACCCAUGUAUUCC | 17.8 | 22.2 | – | –
19 | GUCGUGCGGCUUUGCUGUACGAGUACAUGAGGAUCACCCAUGUAGGAUAUGGUUCGUUUUGCGUGCUAGAAGGGCGUGCGUUGU | 25.7 | 21.3 | – | –
20 | CGGUGCUGAGGAUAUACAUGAGGAUCACCCAUGUGUGCCAGCUAGCUGACUGGCGCUUGUAGAAGGCAGUACUG | 12.1 | 24.4 | – | –
21 | UCGAGUCAUGAGAAGGGCUGAUGUUACAUGAGGAUCACCCAUGUCAUGGGCAGGAUAUCAUUGACACGGCUGUACCUCUCUUAA | – | – | 107 | 19.3
22 | ACUAGAUGAGGAUAUGCAUGUUUUCAUGUUCUUCUAGAUUAACAUGAGGAUCACCCAUGUAGAAGGCGUCUUUU | 21.4 | 32 | – | –
23 | GGGUACAUCGGAGGAUAUCAUGUAAAUACAUGAGGAUCACCCAUGUCGAUGGAGACAUCGGAGGUUGAGAAGGCCGAUGUACCG | – | – | 961 | 18.5
24 | AACCUAAAACAGAAGGCCAGCUACAUGAGGAUCACCCAUGUCGAAUCAUGGAGGAUAUGUUGUAAUUUACUCGCAGAUGAGUGC | – | – | – | 5.92
25 | GUCUGGCUAGGAUAUACAGUGUCCACAAGUUAGUUACCCUAACAUGAGGAUCACCCAUGUAGAAGGAGUGAGAA | 72.9 | 308 | – | –
26 | AUUACAUGAGGAUCACCCAUGUACAGCACGUUUCAAUACAGUGAGGAUAUACGAAAUGUAGGAACGUAGAAGGCACUGGGUGCA | – | – | 265 | 68.1
27 | CCGCGCUGUCGAGAGGAUAUGCGGUGAUGGACAUGAGGAUCACCCAUGUUAGCGAUAGCAUUACUGUAGAAGGCUCUACGGCGGC | – | – | 16.6 | 17.3
28 | ACAUUGUUACAGGAUAUCGUUGGUUUUAUCCUGCGAGAAGGGUAUACAUGAGGAUCACCCAUGUUAUCCUCAUU | 18.7 | 21.8 | – | –

Row | Sequence | apparent Kd [1] [nM] | apparent Kd [2] [nM] | apparent Kd [3] [nM] | apparent Kd [4] [nM]
29 | CCAGCGUGUGUGAGGAUAUGCUGGUCCUUGGAUCAGCAGAAGGCACAUGAGGAUCACCCAUGUGAGGACGUUGG | 22.4 | 94.5 | – | –
30 | GGAGUACAUGAGGAUCACCCAUGUUGGAACGAAGUAGGAUAUGUACAAUAUUAAAUAAAAACAGAAGGACUAAUAA | – | – | 62.4 | 39
31 | AUUGAGCUAGGAUAUACAUGAGGAUCACCCAUGUAGCAAAAUAGCUAUACAUGAUCGGGUAGAAGGAGCGCGAG | 13.6 | 20.5 | – | –
32 | GGAUAGAUGAAGGGCGAACGCGCACAUGAGGAUCACCCAUGUAGAAGGCGGUCCGCAACGCGGAUCGAGGAUAUAUAGUAUACG | 18.4 | 16.8 | – | –
33 | AAUGCCAAUGAAGGAUAUACAAACAUGAGGAUCACCCAUGUGUCUUUCGUGUAAGUGGAAUUCGCGUAGAAGGUCAUUGACAUA | 38.3 | 22.3 | – | –
34 | GGAUCGAGUGUGAGGAUAUGCUGGUCCUUGGAUCAGCAGAAGGCACAUGAGGAUCACCCAUGUGAAUACGGUCC | 24 | 165 | – | –
35 | CAGGUAGACUGAGGAUAUACAGACCUAGUCUAUCUAGGUCAAUUAACCACAUGAGGAUCACCCAUGUAGAAGGCAGUCUGCCUG | 15.9 | 21.4 | – | –
36 | AUUAUACAUGAGGAUCACCCAUGUAAUUAAUCUAGUAAGAUCUAGGAUAUCAGCUCGUUUAGAGCUGAGAAGGAGAUCACAUGU | – | – | 53.5 | 21
37 | UUAUAAAAUAUAGGAUAUGGAAACAUGAGGAUCACCCAUGUAUGAUAAGAUAAAUUAUGAUAUAGCCAGAAGGAUACAAUUUUU | – | – | 37.3 | 35
38 | AGGAGGUUAGGAUAUGCUGCUCGUCACUUGCGUGAUGAGUAGCAGAAGGGACAUGAGGAUCACCCAUGUAAAAA | 48.5 | 28.1 | – | –
39 | GGGUACAGUGAGAAGGUCUGCGGAUUCCUUAACAUGAGGAUCACCCAUGUAGAAGGAUAUCACAGGUAAAGGUCGGCUAACGAU | 5.36 | 6.58 | – | –
40 | UUACUAUUACAGAAGGUUAAAUAAUAUAUAAAUGAAGGAUAUGUGACAUGAGGAUCACCCAUGUUUCACCCACAUGAGGAUCAC | 12.1 | 13.3 | – | –
41 | GGAUAGGACAGAGGAUAUACGUGCCAGAGAUACUAGCAAAAUUUCCUCACAUGAGGAUCACCCAUGUAGAAGGCUGUCCUAUCG | 33.6 | 293 | – | –
42 | CGCUCUAUAUAUUUGGCAAGAAUCAGAAGGCGUUACAUGAGGAUCACCCAUGUUUUGUAUAGUAACGAGGAUAUGAUAUGAGCG | 13.3 | 13.3 | – | –
43 | AAAACAUGAGGAUCACCCAUGUAAAGAUCAGUUAAUAGAGGUGAGGAUAUACGAACUUAAAGGUAGUAGAAGGCACUGGGUACA | – | – | 35.9 | 30
44 | ACGGUGGUCACAGGAUAUCCGGCCCGCGUGCCUGGAGAAGGGUGACUCAGAACCACAUGAGGAUCACCCAUGUGCCUUGCCGUA | – | – | 92.1 | 31.9
45 | GCGUGACAUGAGGAUCACCCAUGUGAGGAUAUCUGGAUACUCUUUAUUUUAGAUAUCCAGAGAAGGCACAUGCU | 217 | 151 | – | –
46 | UUACCUCAUGAGAAGGACAUGAGGAUCACCCAUGUAGGAUAUCGUGGGAGACAGGUAUUGAAUCUUCGGAUUCAAUACCAGUCU | – | – | 396 | 27.6
47 | AAACCGUGUGGAGGAUAUGCAGUUGAGGUGAGGCGGCAGCUCUAUACGACAGCAGAAGGCCACAUGAGGAUCACCCAUGUAGGU | 107 | 326 | – | –
48 | GUAGCUACUAUUAUACAUGAGGAUCACCCAUGUUACAUGGGUAAGGAUAUUGAAGUUAUUAUUAUCAAGAAGGUACUAUGCUAC | – | – | 570 | 102
49 | AAAAAGCGAGGAUAUACAUGAGGAUCACCCAUGUCAAAAAAAUAGAAAAAAAUAAAAAGUAGAAGGCGCAAAAA | 58.8 | 58.4 | – | –
50 | AUAUAGAUGGUCAGGAUAUGCUAGUGGUAACAGUAGCAGAAGGGACAUGAGGAUCACCCAUGUGGAUACUGCUC | 23.9 | 93.6 | – | –
51 | AGCUAGUCAGGAUAUACGUACAUGUCAUUAGACGUGAAGGGACAUGAGGAUCACCCAUGUAGAAGGGACUAGCU | 37.6 | 139 | – | –
52 | ACUAUACGAGGAUAUACUGACAGGCCUCAGGCAUACAUCAAACAUGAGGAUCACCCAUGUAGAAGGCGUAUACU | 30.4 | 68.1 | – | –
53 | CAGCGAUAGCUAAAGUAUCUAUCAGAGGAUAUUUAUGAAACAUGAGGAUCACCCAUGUGAAACUGGGAGAAGGCUGAUAGAUAG | – | – | 11.9 | 5.47
54 | UUGGACGUCGGAGGAUAUGUAGGAUAUUCCUACAUGAGGAUCACCCAUGUUGACAUGGAAGAAGGACAGAAGGACGAUGUCCAU | – | – | 352 | 4.83
55 | CGCAAACAUGAGGAUCACCCAUGUGAGGAUAUGUGAGCACGAGAAAGAUAAAGUGAGCACAGAAGGCACAAGCG | 60.4 | 62.9 | – | –
